For assay [1], the system named is Candida albicans. Put plainly: Ratio of MIC for Candida albicans 9 harboring cytochrome b G37D mutant to MIC for wild type Candida albicans. The format is functional.
Assay [2] relates to Candida albicans. In words: Ratio of MIC for Candida albicans 1 harboring cytochrome b G37C mutant to MIC for wild type Candida albicans. It is filed as functional.
For the next assay, the system named is Clavispora lusitaniae. In words: Antifungal activity against Candida lusitaniae MY 1396 after 24 hrs by NCCLS broth microdilution method. Conditions: MY 1396, 24 h. It is filed as functional.
In assay [3] the test system is Candida albicans. In words: Antifungal activity against Candida albicans MY 1055 infected in DBA/2 mouse assessed as reduction in kidney fungal burden administered as ip tid. The settings on record: MY 1055, Kidney. It is filed as functional.
The test system of assay [4] is Candida albicans. Put plainly: Ratio of MIC for Candida albicans 10 harboring cytochrome b S20I mutant to MIC for wild type Candida albicans. It is filed as functional.
The test system of assay [5] is Candida albicans. In words: Antifungal activity against Candida albicans SC 53124 after 24 hrs by NCCLS broth microdilution method. The format is functional. Conditions: SC 53124, 24 h. (In broth dilution the organism is exposed to a series of concentrations in liquid medium.)
Assay [6] concerns Candida albicans. Put plainly: Antifungal activity against Candida albicans MY 1055 after 24 hrs by NCCLS broth microdilution method. It is filed as functional. Conditions: MY 1055, 24 h.
Assay [7] concerns Candida albicans. In words: Ratio of MIC for Candida albicans 6 harboring cytochrome b G37S mutant to MIC for wild type Candida albicans. It is filed as functional.
Assay [8] is described as follows: Inhibition of Saccharomyces cerevisiae MY 2141 electron transport protein complex 4 using ascorbate/TMPD as substrate assessed as decrease in oxygen consumption measured for 3 mins.
Assay [9] deals with Cryptococcus neoformans. In words: Antifungal activity against Cryptococcus neoformans MY 2061 infected in DBA/2 mouse assessed as reduction in spleen fungal burden at 100 mg/kg, ip bid. It is filed as functional, organism-based. On the set-up: dose 100 mg/kg. In outline: (§1)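 Mice with disseminated C. neoformans MY2061 infection (8 × 10⁵ cfu/mouse). Dosed twice daily at 100 or 50 mg/kg, oral or intraperitoneal, in 5% aqueous DMSO. Spleen burden measured as log cfu/g of spleen and compared by Excel t test (p < 0.05).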

For assay [10], the system named is Candida albicans. Put plainly: Ratio of MIC for Candida albicans 12 harboring cytochrome b Q22E mutant to MIC for wild type Candida albicans. It is filed as functional.
Assay [11] relates to Candida albicans. In words: Antifungal activity against Candida albicans after 24 hrs by NCCLS broth microdilution method in presence of 10% mouse plasma. The format is functional.
In assay [12] the test system is Candida albicans. Put plainly: Antifungal activity against Candida albicans MY 1055 assessed as inhibition of whole cell oxygen consumption at 0.003 ug/mL after 15 mins. It is filed as functional. Conditions: MY 1055, 0.25 h.
For assay [13], the system named is Cryptococcus neoformans. Put plainly: Antifungal activity against Cryptococcus neoformans MY 2061 infected in DBA/2 mouse assessed as reduction in spleen fungal burden at 50 mg/kg, po bid. It is filed as functional, organism-based. On the set-up: dose 50 mg/kg. In outline:
as §1

A short description of assay [14]: Inhibition of Saccharomyces cerevisiae MY 2141 cytochrome b-c1 complex Qn site in ubiquinol:Cytochrome c reductase.
A short description of assay [15]: Inhibition of Saccharomyces cerevisiae MY 2141 NADH:cytochrome c oxidoreductase.
Assay [16] is described as follows: Inhibition of ubiquinol:cytochrome c reductase in presence of 50% mouse plasma. It is filed as cell-free. In outline:
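Cytochrome c reductase assay run with mouse plasma added at increasing percentages, up to 50%, to gauge the effect of plasma protein binding on inhibition.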

Values after ≈ are worked out from the molar mass of the structure shown. Active and inactive are the calls of the source.

On to `C/C=C/[C@@H]1[C@H]2C[C@@H](C)CC[C@@H]2C(C)=C[C@H]1C(=O)c1c(O)c(-c2ccc(O)cc2)c[nH]c1=O` [ILICICOLIN H], for which the Ratio in the assay with Candida albicans [1], in the assay on Candida albicans [2], in the assay on Candida albicans [4], in the assay on Candida albicans [7] and with Candida albicans [10] was 250 in each case. Further, the MIC with Clavispora lusitaniae is 0.01 µg/mL (≈ 0.0231 µM); in the assay on Candida albicans [5], 0.01 µg/mL (≈ 0.0231 µM); against Candida albicans [6], 0.04 µg/mL (≈ 0.0923 µM); in the assay on Candida albicans [11], over 1 µg/mL. In addition, the ED90 in the assay with Candida albicans [3] worked out at 0.01 mg/kg. Also, the IC50 was over 10 µg/mL in assay [8], 3 nM in assay [14] and 2.31 nM in assay [15]. Also, the outcome with Cryptococcus neoformans [9] and in the assay with Cryptococcus neoformans [13] was Active. In the assay with Candida albicans [12], the inhibition at 0.003 µg/mL was determined as 100%. Also, the inhibition result in assay [16] is “inactive”.

A word on the MIC: it is the smallest concentration in the dilution series that meets the test's criterion for growth inhibition. As a reminder, the IC50 is the concentration that gives 50% inhibition. The term inhibition denotes the percentage by which the read-out fell short of the control.
